# PMC5777231 (Nature, 2017)
# Columns and labels:
# GLUTag cells = assay: GLP-1 release from GLUTag cells; assay type: cell-based, murine; details: equimolar concentrations, 2 hours
# Method in brief: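 Murine enteroendocrine GLUTag cells were grown in low-glucose GlutaMAX DMEM with 10% FBS and 1% Pen/Strep, then plated at 50,000 cells/well overnight. Cells were washed twice and preincubated 30 min in Krebs buffer with DPP4 inhibitor. Compounds from 10 mM DMSO stocks were added at 1 µM and 100 µM for 2 h, with DMSO as control. Clarified supernatant was assayed by active GLP-1 immunoassay. Two independent experiments gave 4–6 wells per condition, analysed by ANOVA.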
# G2A (GPR132) = molecular target: T1, G2A (GPR132) (Homo sapiens, UniProt Q9UNW8); assay: β-arrestin cell-based orphan GPCR agonist assay
# T1 sequence (Q9UNW8 1-380): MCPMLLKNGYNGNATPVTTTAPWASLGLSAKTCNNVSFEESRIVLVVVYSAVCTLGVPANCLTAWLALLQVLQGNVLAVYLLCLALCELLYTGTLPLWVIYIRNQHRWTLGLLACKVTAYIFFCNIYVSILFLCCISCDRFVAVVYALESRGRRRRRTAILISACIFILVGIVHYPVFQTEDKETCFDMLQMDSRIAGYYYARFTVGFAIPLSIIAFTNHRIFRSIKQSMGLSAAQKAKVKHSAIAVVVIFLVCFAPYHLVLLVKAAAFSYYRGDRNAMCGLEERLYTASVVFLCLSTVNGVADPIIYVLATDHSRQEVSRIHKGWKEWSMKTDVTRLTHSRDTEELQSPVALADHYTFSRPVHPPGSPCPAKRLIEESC
# Method in brief: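 Orphan GPCR panel, DiscoveRx β-arrestin recruitment format, agonist mode. Test compound was screened at 10 µM in singlicate. Follow-up dose-response curves were run in duplicate per dose, and EC50 was derived from them.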
# [1] = molecular target: T2, sphingosine-1-phosphate receptor 4 (S1PR4) (Homo sapiens, UniProt O95977); assay: β-arrestin cell-based GPCR agonist assay; details: for activation of / interaction with S1PR4 (in words): GPCR screen
# T2 sequence (O95977 1-384): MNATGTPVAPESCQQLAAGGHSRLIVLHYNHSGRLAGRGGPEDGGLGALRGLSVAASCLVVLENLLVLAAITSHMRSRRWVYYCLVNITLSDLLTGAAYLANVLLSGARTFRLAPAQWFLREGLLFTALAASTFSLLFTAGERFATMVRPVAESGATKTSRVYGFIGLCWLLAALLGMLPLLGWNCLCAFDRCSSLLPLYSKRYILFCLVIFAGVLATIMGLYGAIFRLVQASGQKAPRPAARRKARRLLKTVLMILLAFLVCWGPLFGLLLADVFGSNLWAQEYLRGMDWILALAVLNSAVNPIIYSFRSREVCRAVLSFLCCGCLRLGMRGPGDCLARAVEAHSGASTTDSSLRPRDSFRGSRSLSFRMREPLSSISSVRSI
# S1PR3 = S1PR3 (Homo sapiens, UniProt Q99500); assay: β-arrestin GPCR agonist screen, S1PR3; assay type: cell-based; details: 10 µM ligand
# Chain of S1PR3 (Q99500 whole entry): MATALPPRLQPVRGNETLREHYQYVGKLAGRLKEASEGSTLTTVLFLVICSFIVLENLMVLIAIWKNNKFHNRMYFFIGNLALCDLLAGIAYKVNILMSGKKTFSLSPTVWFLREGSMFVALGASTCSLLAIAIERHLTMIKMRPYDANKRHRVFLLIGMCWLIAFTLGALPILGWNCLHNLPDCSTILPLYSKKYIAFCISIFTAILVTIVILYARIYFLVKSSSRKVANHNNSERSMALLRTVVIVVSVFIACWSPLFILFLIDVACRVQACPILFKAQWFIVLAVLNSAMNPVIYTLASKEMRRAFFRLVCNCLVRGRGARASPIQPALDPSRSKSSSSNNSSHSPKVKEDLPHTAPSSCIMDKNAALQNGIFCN
# Method in brief: (§1)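 Cell-based β-arrestin recruitment screen, run by a contract lab, at 10 µM ligand in agonist and antagonist modes across 168 GPCRs with known ligands plus 72 orphan GPCRs. Test compounds were bacterial N-acyl amides, taking the most abundant analog of each family from heterologous E. coli expression. Synthetic N-acyl amides were screened the same way.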
# S1PR2 = S1PR2 (Homo sapiens, UniProt O95136); assay: β-arrestin GPCR agonist screen, S1PR2; assay type: cell-based; details: 10 µM ligand
# Chain of S1PR2 (O95136 whole entry): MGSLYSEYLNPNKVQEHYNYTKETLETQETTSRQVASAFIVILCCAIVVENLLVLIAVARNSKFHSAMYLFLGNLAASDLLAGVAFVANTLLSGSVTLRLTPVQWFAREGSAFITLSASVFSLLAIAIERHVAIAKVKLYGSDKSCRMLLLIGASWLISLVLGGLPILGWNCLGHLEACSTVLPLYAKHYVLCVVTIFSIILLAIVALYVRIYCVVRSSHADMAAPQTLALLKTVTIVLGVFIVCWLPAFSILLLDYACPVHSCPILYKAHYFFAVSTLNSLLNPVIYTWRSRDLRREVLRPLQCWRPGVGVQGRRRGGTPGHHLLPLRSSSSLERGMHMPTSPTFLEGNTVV
# Method in brief: as §1
# S1PR1 = S1PR1 (Homo sapiens, UniProt P21453); assay: β-arrestin GPCR agonist screen, S1PR1; assay type: cell-based; details: 10 µM ligand
# Chain of S1PR1 (P21453 whole entry): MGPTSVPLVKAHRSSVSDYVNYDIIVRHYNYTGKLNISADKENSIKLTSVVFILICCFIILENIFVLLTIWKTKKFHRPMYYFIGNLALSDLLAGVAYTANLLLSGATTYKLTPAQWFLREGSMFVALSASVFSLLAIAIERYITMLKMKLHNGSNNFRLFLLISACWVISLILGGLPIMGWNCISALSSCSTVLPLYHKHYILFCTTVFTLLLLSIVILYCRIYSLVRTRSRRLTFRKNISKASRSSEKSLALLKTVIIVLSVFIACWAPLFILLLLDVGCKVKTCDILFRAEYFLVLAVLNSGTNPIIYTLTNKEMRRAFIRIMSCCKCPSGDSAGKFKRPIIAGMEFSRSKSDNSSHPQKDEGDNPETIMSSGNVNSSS
# Method in brief: as §1
# [2] = mice, intravenous delivery; cited from earlier work
# GPR119 = molecular target: T3, GPR119 (Homo sapiens, UniProt Q8TDV5); assay: cAMP secondary assay in ACTOne HEK293 cells transfected with GPR119; assay type: cell-based; details: HEK293 cells stably transfected with GPR119 vs not transfected; GPR119 dependent
# T3 sequence (Q8TDV5 1-335): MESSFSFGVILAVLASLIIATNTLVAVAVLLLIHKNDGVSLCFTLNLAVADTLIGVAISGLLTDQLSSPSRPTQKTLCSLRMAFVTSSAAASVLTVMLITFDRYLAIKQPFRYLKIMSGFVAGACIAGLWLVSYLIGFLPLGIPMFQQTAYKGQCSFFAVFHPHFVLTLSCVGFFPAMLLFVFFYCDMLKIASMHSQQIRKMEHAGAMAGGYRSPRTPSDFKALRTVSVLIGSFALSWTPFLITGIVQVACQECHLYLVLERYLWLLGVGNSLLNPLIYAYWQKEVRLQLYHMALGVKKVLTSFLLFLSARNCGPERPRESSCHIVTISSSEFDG
# Method in brief: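 Orthogonal cAMP read-out used live ACTOne HEK293 cells, which carry a cAMP-sensitive ion channel, read with a membrane potential dye kit. GPR119-transfected cells were compared with parental untransfected cells. Each was exposed to equimolar ligand concentrations, with the endogenous ligand and an ADORA2B agonist as parental-line cAMP control. Relative fluorescence intensity was taken against background. Points were in quadruplicate, SD shown, and EC50 was derived.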
compound,measurement,setting,value
"CCCCCCCC/C=C\CCCCCCCC(=O)OC(CO)CO [2-OG, 2-oleoyl glycerol]",GLP-1 secretion,GLUTag cells,to the same magnitude
CCCCCCCCCCCCCC(O)CC(=O)NCC(=O)O (stereo not shown) [N-3-hydroxypalmitoyl glycine],activation of G2A (in words),G2A (GPR132),activate
CCCCCCCCCCCCCC(O)CC(=O)N[C@@H](CCCCN)C(=O)O (stereo partly shown) [N-3-hydroxypalmitoyl lysine],activation of / interaction with S1PR4 (in words),[1],interact
CCCCCCCCCCCCCC(O)CC(=O)N[C@@H](CCCN)C(=O)O (stereo partly shown) [N-3-hydroxypalmitoyl ornithine],activation of S1PR3,S1PR3,did not activate
same,EC50,[1],32 µM
same,activation of / interaction with S1PR4 (in words),[1],interact
same,activation of S1PR2,S1PR2,did not activate
same,activation of S1PR1,S1PR1,did not activate
CCCCCCCCCCCCCCCC(=O)N[C@@H](C)C(=O)O [N-palmitoyl alanine],activation of G2A (in words),G2A (GPR132),activate
"CCCCCCCC/C=C\CCCCCCCC(=O)NCCO [OEA, oleoylethanolamide]",blood glucose in OGTT,[2],fails to lower blood glucose
same,cellular cAMP concentration (in words),GPR119,increased
same,GLP-1 secretion,GLUTag cells,to the same magnitude
"CCCCCCCCCCCCC/C=C/[C@@H](O)[C@@H](N)COP(=O)(O)O [S1P, sphingosine-1-phosphate]",activation of S1PR3,S1PR3,activates
same,activation of / interaction with S1PR4 (in words),[1],activates
same,activation of S1PR2,S1PR2,activates
same,activation of S1PR1,S1PR1,activates
